# According to ChEMBL document CHEMBL1255303, “In vitro and in vivo antifungal activities of T-2307, a novel arylamidine” (2008):
# Active and inactive are the calls of the source. The rule behind the calls is not given here.
# Columns and labels:
# Candida albicans [1] = assay: Antifungal activity against Candida albicans ATCC 10261 after 48 hrs by broth microdilution method; type: functional; settings: ATCC 10261, 48 h
# Procedure, shortened: (§1)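 CLSI M27-A2 (yeasts) / M38-A (moulds) broth microdilution in RPMI 1640 buffered to pH 7.0 with 0.165 M MOPS. Malassezia furfur got the same medium supplemented with glucose, bile salts, glycerol, glycerol monostearate and Tween 20. Final inoculum 0.65 × 10^3–2.5 × 10^3 CFU/ml for yeasts and 0.87 × 10^4–3.8 × 10^4 CFU/ml for filamentous fungi. Incubation at 35°C except M. racemosus and F. solani, which were held at 30°C.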
# Candida albicans [2] = assay: Antifungal activity against Candida albicans ATCC 90028 after 48 hrs by broth microdilution method; type: functional; settings: ATCC 90028, 48 h; procedure, shortened: as §1
# Candida albicans [3] = assay: Antifungal activity against Candida albicans TIMM 1623 after 48 hrs by broth microdilution method; type: functional; settings: TIMM 1623, 48 h; procedure, shortened: as §1
# Candida dubliniensis = assay: Antifungal activity against Candida dubliniensis ATCC MYA-577 after 48 hrs by broth microdilution method; type: functional; settings: ATCC MYA-577, 48 h; procedure, shortened: as §1
# Pichia kudriavzevii = assay: Antifungal activity against Candida krusei IFO 0584 after 48 hrs by broth microdilution method; type: functional; settings: IFO 0584, 48 h; procedure, shortened: as §1
# Candida tropicalis = assay: Antifungal activity against Candida tropicalis IFO 1400 after 48 hrs by broth microdilution method; type: functional; settings: IFO 1400, 48 h; procedure, shortened: as §1
# Cryptococcus neoformans = assay: Antifungal activity against Cryptococcus neoformans TIMM 0354 after 72 hrs by broth microdilution method; type: functional; settings: TIMM 0354, 72 h
# Procedure, shortened: (§2)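 CLSI M27-A2 (yeasts) or M38-A (A. fumigatus) broth microdilution in RPMI 1640 buffered to pH 7.0 with 0.165 M MOPS. Final inocula were 0.65–2.5 × 10^3 CFU/ml for yeasts and 0.87–3.8 × 10^4 CFU/ml for filamentous fungi. Incubation was at 35°C for about 48 h (72 h for C. neoformans). MIC was the lowest concentration giving a prominent (~50%) turbidity drop versus growth control; amphotericin B required complete inhibition.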
# Malassezia furfur = assay: Antifungal activity against Malassezia furfur NBRC 0656 after 48 hrs by broth microdilution method; type: functional; settings: NBRC 0656, 48 h; procedure, shortened: as §1
# Saccharomyces cerevisiae = assay: Antifungal activity against Saccharomyces cerevisiae ATCC 24657 after 48 hrs by broth microdilution method; type: functional; settings: ATCC 24657, 48 h; procedure, shortened: as §1
# Trichosporon asahii = assay: Antifungal activity against Trichosporon asahii JCM 2466 after 48 hrs by broth microdilution method; type: functional; settings: JCM 2466, 48 h; procedure, shortened: as §1
# Aspergillus fumigatus [4] = assay: Antifungal activity against Aspergillus fumigatus ATCC 16424 after 48 hrs by broth microdilution method; type: functional; settings: ATCC 16424, 48 h; procedure, shortened: as §2
# Aspergillus fumigatus [5] = assay: Antifungal activity against Aspergillus fumigatus IFM 49895 after 48 hrs by broth microdilution method; type: functional; settings: IFM 49895, 48 h; procedure, shortened: as §1
# Aspergillus fumigatus [6] = assay: Antifungal activity against Aspergillus fumigatus TIMM 0063 after 48 hrs by broth microdilution method; type: functional; settings: TIMM 0063, 48 h; procedure, shortened: as §1
# Aspergillus nidulans = assay: Antifungal activity against Aspergillus nidulans NBRC 33017 after 48 hrs by broth microdilution method; type: functional; settings: NBRC 33017, 48 h; procedure, shortened: as §1
# Aspergillus niger = assay: Antifungal activity against Aspergillus niger NBRC 33023 after 48 hrs by broth microdilution method; type: functional; settings: NBRC 33023, 48 h; procedure, shortened: as §1
# Lichtheimia corymbifera = assay: Antifungal activity against Absidia corymbifera NBRC 4009 after 24 hrs by broth microdilution method; type: functional; settings: NBRC 4009, 24 h; procedure, shortened: as §1
# Mucor racemosus = assay: Antifungal activity against Mucor racemosus NBRC5403 after 24 hrs by broth microdilution method; type: functional; settings: NBRC5403, 24 h
# Candida albicans [7] = assay: Antifungal activity against Candida albicans ATCC 96901 after 47 hrs by broth microdilution method; type: functional; settings: ATCC 96901, 47 h
# Procedure, shortened: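 Fluconazole-resistant or susceptible-dose-dependent ATCC C. albicans strains were tested by CLSI M27-A2 broth microdilution in RPMI 1640–0.165 M MOPS, pH 7.0, with a final inoculum of 1.1–1.5 × 10^3 CFU/ml at 35°C for about 47 h. MIC was the lowest concentration with a prominent (~50%) turbidity decrease relative to growth control; amphotericin B was read at complete inhibition.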
# Candida albicans [8] = assay: Antifungal activity against Candida albicans clinical isolates after 48 hrs by broth microdilution method; type: functional
# Procedure, shortened: (§3)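 Clinical isolates from Japanese hospitals or culture collections were tested by broth microdilution in RPMI 1640-MOPS. Inoculum was 0.57 × 10^3–2.5 × 10^3 CFU/ml for yeasts and 0.4 × 10^4–3.3 × 10^4 CFU/ml for filamentous fungi. Incubation was at 35°C for about 48 h, or 72 h where footnoted. Results were summarised as MIC range, MIC50 and MIC90.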
# [9] = tested on: Meyerozyma guilliermondii; assay: Antifungal activity against Candida guilliermondii clinical isolates after 48 hrs by broth microdilution method; type: functional; procedure, shortened: as §3
# Candida parapsilosis = assay: Antifungal activity against Candida parapsilosis clinical isolates after 48 hrs by broth microdilution method; type: functional; settings: Lodderomyces parapsilosis
# Procedure, shortened: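 Japanese hospital Candida isolates were tested by CLSI M27-A2 broth microdilution in RPMI 1640–MOPS, pH 7.0, with inocula of 0.57–2.5 × 10^3 CFU/ml at 35°C for about 48 h. Inocula came from 24-h potato dextrose agar cultures. MIC was the lowest concentration with about 50% turbidity reduction versus growth control (complete inhibition for amphotericin B). Range, MIC50 and MIC90 were reported.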
# Aspergillus fumigatus [10] = assay: Antifungal activity against Aspergillus fumigatus clinical isolates after 48 hrs by broth microdilution method; type: functional; procedure, shortened: as §3
# Aspergillus fumigatus [11] = assay: Antifungal activity against Aspergillus fumigatus IFM 46895 infected ICR mouse assessed as delay in mortality of mouse at 1 mg/kg after 6 days; type: functional, organism-based; design: dose 1 mg/kg
# Procedure, shortened: (§4)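 Male ICR mice, 4 weeks old and SPF, were made neutropenic with intraperitoneal cyclophosphamide. The schedule was 200 mg/kg on day −3 (day −4 for Cryptococcus) plus 100 mg/kg on day +1. Infection was by tail-vein injection of 0.2 ml suspension: C. albicans 3.0 × 10^4, C. neoformans 9.1 × 10^4, A. fumigatus conidia 8.4 × 10^4 CFU/mouse. Drugs were given subcutaneously once daily for 7 days from 2 h post-infection; controls received saline. Groups had 8–10 mice.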
# Candida albicans [12] = assay: Antifungal activity against Candida albicans TIMM 1623 infected ICR mouse after 6 days; type: functional; settings: TIMM 1623, 144 h; procedure, shortened: as §4
smiles,measurement,setting,value
OC(Cn1cncn1)(Cn1cncn1)c1ccc(F)cc1F [FLUCONAZOLE],MFC,Candida albicans [1],> 64 µg/mL
same,MIC,Candida albicans [1],0.125 µg/mL
same,MFC,Candida albicans [2],> 64 µg/mL
same,MIC,Candida albicans [2],0.125 µg/mL
same,MFC,Candida albicans [3],> 64 µg/mL
same,MIC,Candida albicans [3],0.125 µg/mL
same,MFC,Candida dubliniensis,> 64 µg/mL
same,MIC,Candida dubliniensis,0.125 µg/mL
same,MFC,Pichia kudriavzevii,64 µg/mL
same,MIC,Pichia kudriavzevii,32 µg/mL
same,MFC,Candida tropicalis,> 64 µg/mL
same,MIC,Candida tropicalis,2 µg/mL
same,MFC,Cryptococcus neoformans,> 64 µg/mL
same,MIC,Cryptococcus neoformans,2 µg/mL
same,MFC,Malassezia furfur,> 64 µg/mL
same,MIC,Malassezia furfur,4 µg/mL
same,MFC,Saccharomyces cerevisiae,> 64 µg/mL
same,MIC,Saccharomyces cerevisiae,8 µg/mL
same,MFC,Trichosporon asahii,> 64 µg/mL
same,MIC,Trichosporon asahii,1 µg/mL
same,MFC,Aspergillus fumigatus [4],> 64 µg/mL
same,MIC,Aspergillus fumigatus [4],> 64 µg/mL
same,MFC,Aspergillus fumigatus [5],> 64 µg/mL
same,MIC,Aspergillus fumigatus [5],> 64 µg/mL
same,MFC,Aspergillus fumigatus [6],> 64 µg/mL
same,MIC,Aspergillus fumigatus [6],> 64 µg/mL
same,MFC,Aspergillus nidulans,> 64 µg/mL
same,MIC,Aspergillus nidulans,64 µg/mL
same,MFC,Aspergillus niger,> 64 µg/mL
same,MIC,Aspergillus niger,> 64 µg/mL
same,MFC,Lichtheimia corymbifera,> 64 µg/mL
same,MIC,Lichtheimia corymbifera,> 64 µg/mL
same,MFC,Mucor racemosus,> 64 µg/mL
same,MIC,Mucor racemosus,> 64 µg/mL
same,MIC,Candida albicans [7],> 64 µg/mL
same,MIC,Candida albicans [8],0.125 µg/mL
same,MIC50,Candida albicans [8],0.125 µg/mL
same,MIC90,Candida albicans [8],0.25 µg/mL
same,MIC50,[9],4 µg/mL
same,MIC90,[9],8 µg/mL
same,MIC50,Candida parapsilosis,0.5 µg/mL
same,MIC90,Candida parapsilosis,1 µg/mL
same,MIC,Aspergillus fumigatus [10],> 64 µg/mL
same,MIC50,Aspergillus fumigatus [10],> 64 µg/mL
same,MIC90,Aspergillus fumigatus [10],> 64 µg/mL
N=C(N)c1ccc(OCCCC2CCN(CCCOc3ccc(C(=N)N)cc3)CC2)cc1,MFC,Candida albicans [1],> 64 µg/mL
same,MIC,Candida albicans [1],0.001 µg/mL
same,MFC,Candida albicans [2],> 64 µg/mL
same,MIC,Candida albicans [2],0.001 µg/mL
same,MFC,Candida albicans [3],> 64 µg/mL
same,MIC,Candida albicans [3],0.001 µg/mL
same,MFC,Candida dubliniensis,> 64 µg/mL
same,MIC,Candida dubliniensis,0.001 µg/mL
same,MFC,Pichia kudriavzevii,0.002 µg/mL
same,MIC,Pichia kudriavzevii,0.001 µg/mL
same,MFC,Candida tropicalis,4 µg/mL
same,MIC,Candida tropicalis,0.0005 µg/mL
same,MFC,Cryptococcus neoformans,0.0156 µg/mL
same,MIC,Cryptococcus neoformans,0.0039 µg/mL
same,MFC,Malassezia furfur,2 µg/mL
same,MIC,Malassezia furfur,0.0313 µg/mL
same,MFC,Saccharomyces cerevisiae,> 64 µg/mL
same,MIC,Saccharomyces cerevisiae,> 64 µg/mL
same,MFC,Trichosporon asahii,> 64 µg/mL
same,MIC,Trichosporon asahii,64 µg/mL
same,MFC,Aspergillus fumigatus [4],> 64 µg/mL
same,MIC,Aspergillus fumigatus [4],0.125 µg/mL
same,MFC,Aspergillus fumigatus [5],> 64 µg/mL
same,MIC,Aspergillus fumigatus [5],0.5 µg/mL
same,MFC,Aspergillus fumigatus [6],> 64 µg/mL
same,MIC,Aspergillus fumigatus [6],1 µg/mL
same,MFC,Aspergillus nidulans,0.0313 µg/mL
same,MIC,Aspergillus nidulans,0.0156 µg/mL
same,MFC,Aspergillus niger,0.0625 µg/mL
same,MIC,Aspergillus niger,0.0625 µg/mL
same,MFC,Lichtheimia corymbifera,> 64 µg/mL
same,MIC,Lichtheimia corymbifera,0.5 µg/mL
same,MFC,Mucor racemosus,> 64 µg/mL
same,MIC,Mucor racemosus,2 µg/mL
same,MIC,Candida albicans [7],0.001 µg/mL
same,MIC50,Candida albicans [8],0.0005 µg/mL
same,MIC90,Candida albicans [8],0.002 µg/mL
same,MIC50,[9],0.002 µg/mL
same,MIC90,[9],0.0039 µg/mL
same,MIC50,Candida parapsilosis,0.0005 µg/mL
same,MIC90,Candida parapsilosis,0.0005 µg/mL
same,MIC50,Aspergillus fumigatus [10],1 µg/mL
same,MIC90,Aspergillus fumigatus [10],2 µg/mL
same,Activity,Aspergillus fumigatus [11],Active
same,ED50,Candida albicans [12],7.55 µg/kg
